M1 ag parental: M1 agonist counterscreen hit in parental CHO-K1 cells. Fluo-8 calcium fluorescence; scaled to maximal ATP response, vehicle zero. activation, % at 3 µM. 360,000 compounds, 0.48% hits. AID 602248; in the data active means activation above about 15%;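 further: untransfected CHO-K1 host cells lacking M1 receptor as counterscreen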
CHO parental Ca: signal in parental CHO cells, OX1R antagonist counter-screen | parental CHO-K1, ATP-induced calcium, Fluo-8 fluorescence | inhibition, % at 5.6 µM | 330,000 compounds, 0.63% hits;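 active means inhibition above that plate's mean sample inhibition plus 3 SD, cut at about 26% in these data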
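Test system: parental CHO cells; detection: calcium-sensitive Fluo-8 fluorescence; evaluation: percent inhibition of calcium signal; also added: ATP as calcium-mobilizing challenge; repeats: one well per compound; control set: ATP-challenged DMSO wells low, unchallenged DMSO wells high; compound: single nominal dose of 5.6 µM per compound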
CHO-K1 Ca antag: nonselective inhibitor or artifact in parental CHO-K1 cells; ATP-induced calcium, Fluo-8 fluorescence; inhibition, % at 3 µM; 360,000 compounds, 0.6% hits; AID 602250;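 active means inhibition above a per-plate cutoff, the plate's mean sample inhibition plus 3 SD, cut at about 24% in these data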
CHO-K1 Ca PAM: M1 PAM counterscreen hit in parental CHO-K1 cells; ATP EC20, Fluo-8 calcium fluorescence; 0% at ATP EC20, 100% at ATP max; activation, % at 3 µM; 360,000 compounds, 0.02% hits; AID 602247;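 active means activation above the run cutoff, the mean activation of all test compounds plus 3 SD, cut at about 40% in these data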;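 further: peak over basal fluorescence ratio in a 140 s read after ATP addition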
OX1R antag-1: antagonists of human orexin 1 receptor (OX1R). 330,000 compounds, 1.8% hits. inhibition, % at 6.6 µM. OX1R-expressing cells, FRET antagonist read-out. O43613; in the data active means inhibition mostly above about 38%, no sharp cut-off; inactive means mostly below about 40%
Target sequence (O43613 whole entry, looked up): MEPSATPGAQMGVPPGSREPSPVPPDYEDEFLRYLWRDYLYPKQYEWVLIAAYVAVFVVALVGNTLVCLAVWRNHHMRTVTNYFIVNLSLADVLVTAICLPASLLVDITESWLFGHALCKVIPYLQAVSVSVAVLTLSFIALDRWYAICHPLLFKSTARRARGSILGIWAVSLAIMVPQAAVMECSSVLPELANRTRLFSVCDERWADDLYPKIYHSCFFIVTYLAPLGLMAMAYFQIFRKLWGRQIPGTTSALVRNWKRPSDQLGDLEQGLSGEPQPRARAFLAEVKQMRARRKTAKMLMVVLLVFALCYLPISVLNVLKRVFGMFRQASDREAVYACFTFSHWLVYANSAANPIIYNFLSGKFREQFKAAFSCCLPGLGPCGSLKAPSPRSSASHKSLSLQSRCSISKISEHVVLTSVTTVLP
OX1R antag-2: blocks the human orexin 1 receptor. inhibition, % at 5 µM. 330,000 compounds, 0.43% hits. O43613. CHO/OX1R cells, Fluo-8 calcium fluorescence, orexin A;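 active means inhibition above its plate's threshold, mean inhibition of all tested compounds on the plate plus 3 SD, cut at about 37% in these data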
OX1R HTRF confirm: confirmation of human orexin 1 receptor antagonists, HTRF format; inhibition, % at 6.6 µM; 1,800 compounds, 49% hits; shares compounds with OX1R antag-1; OX1R-expressing cells, HTRF antagonist assay; in the data active means inhibition above about 55%;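 further: CHO cells expressing OX1R stimulated with orexin A at about EC80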
CHO-K1 HTRF cnt: signal in parental CHO-K1 cells, OX1R antagonist counter-screen; inhibition, % at 6.6 µM; HTRF counterscreen; 1,800 compounds, 48% hits; AID 493232; shares compounds with OX1R antag-1; in the data active means inhibition above about 17%
A number is an active result; . = inactive; / = not tested or not shown. Sampled rows, rich in hits. Any-hit rate of the full collection: about 2.9%.

SMILES | M1 ag parental | CHO parental Ca | CHO-K1 Ca antag | CHO-K1 Ca PAM | OX1R antag-1 | OX1R antag-2 | OX1R HTRF confirm | CHO-K1 HTRF cnt
CCOc1cc(/C=C2\NC(=O)NC2=O)cc([N+](=O)[O-])c1O | . | . | . | . | 128 | . | 58 | 69
O=c1cc(O)n(Cc2ccc(F)cc2)c(=O)[nH]1 | . | / | . | . | / | / | / | /
Cc1nc2ccc(NC(=O)c3ccccc3)cc2s1 | . | . | . | . | . | . | / | /
CCc1nc2ccc(C(=O)N3CCN(C(=O)c4ccco4)CC3)cn2c1N(CC)CCOC | . | / | . | . | / | / | / | /
COc1ccccc1C(=O)NCCCCNC(=O)c1ccccc1OC | . | . | . | . | 79 | . | 59 | .
COc1ccc(NC(=O)c2cccnc2)c([N+](=O)[O-])c1 | . | . | . | . | 123 | . | . | .
Cc1ccc(NC(=O)c2ccc(NCCN)c([N+](=O)[O-])c2)cc1Cl | . | . | . | . | . | . | / | /
Cn1nnnc1SCC(=O)N1CCN(S(=O)(=O)c2ccc(Cl)cc2)CC1 | . | . | . | . | . | . | / | /
CC1CCCCC12NC(=O)N(CC(=O)Nc1ccc3c(c1)OCO3)C2=O (stereo not drawn) | . | / | . | . | / | / | / | /
Cc1c(C(=O)Nc2nccs2)oc2c(Cl)cccc12 | . | . | . | . | 77 | . | 67 | .
COc1ccccc1-c1nnc(SCC(=O)Nc2ccc3[nH]c(=O)[nH]c3c2)n1N | . | . | . | . | . | . | / | /
CCOc1ccccc1C(=O)NCCCCNC(=O)c1ccccc1OCC | . | / | . | . | / | / | / | /
CC(C)c1ccc(NC2CCCN(C(=O)c3ccoc3)C2)cc1 (stereo not drawn) | . | . | . | . | . | . | / | /
O=C(CCNC(=O)c1ccc([N+](=O)[O-])cc1)N/N=C/c1ccc(F)cc1 | . | . | . | . | 78 | . | . | 27
Cc1ccc2nc(C3CCCCC3)c(CC(C)(C)C)n2c1 | . | / | . | . | / | / | / | /
Cn1ccnc1Sc1cc(NCCCO)c([N+](=O)[O-])c2nonc12 | . | . | . | . | 83 | . | . | 78
O=C(O)c1cccc2c1C(=O)c1cccc3snc-2c13 | . | . | . | . | 88 | . | 55 | 78
Cc1cc(C(=O)COC(=O)C2=COCCO2)c(C)n1-c1ccc2c(c1)OCO2 | . | . | . | . | . | . | / | /
O=C(Nc1cc(F)cc(F)c1)c1ccc(NCCCN2CCCCCC2)c([N+](=O)[O-])c1 | . | . | . | . | 86 | . | . | 39
FC(F)(F)c1ccccc1Cc1c(-c2ccccc2)nc2ccc(Br)cn12 | . | / | . | . | / | / | / | /
O=[N+]([O-])c1ccc2c(c1)nc1n2CCN(CC2CCCO2)C1 (stereo not drawn) | . | . | . | . | 81 | . | . | 27
COc1ccc2sc(-c3ccc(N(C)C)cc3)c(-c3cnc(OC)nc3)c2c1 | . | . | . | . | . | . | / | /
Cc1cc(C)c(NC(=O)c2cccs2)c(C)c1NC(=O)c1cccs1 | . | . | . | . | . | . | / | /
O=[N+]([O-])c1cccc(/C=C/c2nc3ccc([N+](=O)[O-])cc3[nH]2)c1 | . | . | . | . | 102 | . | . | .
COc1ccc(OC)c(CCNC(=O)c2ccc3c(c2)N(Cc2ccccc2)CCS3)c1 | . | . | . | . | . | . | / | /
SMILES | M1 ag parental | CHO parental Ca | CHO-K1 Ca antag | CHO-K1 Ca PAM | OX1R antag-1 | OX1R antag-2 | OX1R HTRF confirm | CHO-K1 HTRF cnt
COc1ccc(CC(N)c2csc(Nc3cccc(OC)n3)n2)cc1 (stereo not drawn) | . | / | . | . | / | / | / | /
O=c1oc(Nc2cccc(F)c2)nc2ccccc12 | . | . | . | . | . | . | / | /
Cc1ccnc(Sc2ccc([N+](=O)[O-])cn2)n1 | . | . | . | . | 77 | . | 71 | 71
O=C(c1ccco1)N1CCN(C(=O)C2CCN(S(=O)(=O)c3cccc4nsnc34)CC2)CC1 | . | . | . | . | 100 | . | . | 47
Cc1ccc(NC(=O)COc2ccccc2)cc1S(=O)(=O)N1CCCCCC1 | . | . | . | . | 98 | . | . | .
O=C(NCC(=O)N1CC=C(c2ccccc2)CC1)c1ccc(F)cc1 | . | . | . | . | . | . | / | /
CC1=NN(C(N)=S)C(=O)C1N=Nc1ccccc1C (stereo not drawn) | . | . | . | . | 96 | . | . | 17
C=CCN1C(=O)c2ccccc2NC1c1cc(Br)cs1 (stereo not drawn) | . | . | . | . | . | . | / | /
Cc1ccc(C)c(NC(=O)CN(C)C(=O)c2cc3c(s2)CCCCC3)c1 | . | . | . | . | . | . | / | /
Nc1c(C(=O)O)ccc2c1C(=O)c1ccccc1C2=O | . | . | . | . | 107 | . | . | 29
O=C(CCCN1C(=O)c2cccc3cccc(c23)C1=O)NC1CCS(=O)(=O)C1 (stereo not drawn) | . | . | . | . | 85 | . | . | 50
NS(=O)(=O)c1ccc(CNC(=O)c2cc(-c3ccccn3)nc3ccc(Cl)cc23)cc1 | . | . | . | . | 84 | . | 59 | .
O=Cc1c(Sc2ccccn2)nc2ccccn2c1=O | . | . | . | . | 96 | . | . | 45
O=C(C1CCCO1)N1CCN(S(=O)(=O)c2cccc3nsnc23)CC1 (stereo not drawn) | . | . | . | . | 96 | . | . | 56
Cc1[nH]c2ccccc2c1/C=C/c1nc2ccccc2c(=O)n1CCO | . | . | . | . | . | . | / | /
Cc1noc(C)c1S(=O)(=O)N(CC(=O)NC1CCCC1)c1ccc(C(C)C)cc1 | . | . | . | . | . | . | / | /
CC(C)NC(=O)NC(=O)COC(=O)/C=C/c1ccccc1[N+](=O)[O-] | . | . | . | . | . | . | / | /
COc1ccc(Nc2c[nH]c(=O)[nH]c2=O)cc1 | . | / | . | . | / | / | / | /
O=C(O)c1ccc([N+](=O)[O-])c2c1C(=O)c1ccccc1C2=O | . | . | . | . | 101 | . | 69 | 104
OCC(Cc1ccccc1)Nc1c2ccccc2nc2ccccc12 (stereo not drawn) | . | . | . | . | 88 | . | 72 | 17
COc1ccc(C/C(N)=N/OC(C)=O)cc1OC | . | . | . | . | . | . | / | /
COC(=O)Cn1nnc(N2CCOCC2)n1 | . | . | . | . | . | . | / | /
CCC(C(=O)OCC(=O)c1c(N)n(CC(C)C)c(=O)n(C)c1=O)c1ccccc1 (stereo not drawn) | . | . | . | . | . | . | / | /
O=[N+]([O-])c1ccc2nnn(O)c2c1 | . | . | . | . | 91 | . | . | 46
CCC1(c2ccc(F)cc2)NC(=O)N(CC(=O)NC2CCCCCC2)C1=O (stereo not drawn) | . | . | . | . | . | . | / | /
